In publication PMC5463557 (Journal of medicinal chemistry, 2017):
Entries after “also recorded” stand apart in the source; their conditions may differ.

Legend:
human wild-type CFTR [1] = biological target: T1, human wild-type CFTR (Homo sapiens, UniProt P13569); test: Fluorescence plate reader assay of CFTR function; assay type: cell-based; details: for CFTR activation activity (in words): plate reader assay, structure-activity discussion
Procedure, shortened: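 FRT cells stably coexpressing human wild-type CFTR and YFP-H148Q, grown near-confluent in 96-well plates. Washed with PBS, then 10 min in PBS with test compound plus 125 nM forskolin. YFP fluorescence read in single wells for 2 s baseline and 12 s after adding iodide solution (final 140 mM). Iodide influx rates give concentration–response curves; EC50 reported as mean ± SEM.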

mice = details: cited from earlier work
human wild-type CFTR [2] = biological target: T1, human wild-type CFTR; test: Short-circuit current measurement in CFTR-expressing FRT cells; assay type: cell-based; details: data not shown
cellular cAMP level = test: Cellular cAMP in FRT cells; assay type: cell-based, rat; details: 10 μM, 10 min, without or with 90 nM forskolin
cytoplasmic calcium = test: Cytoplasmic calcium by Fluo-4 fluorescence in FRT cells; assay type: cell-based, rat; details: 10 μM, 5 min pretreatment, 100 μM ATP
[3] = system: calcium-activated chloride channels in HT-29 cells; test: Non-TMEM16A CaCC activity in HT-29 cells expressing YFP; assay type: cell-based; details: 10 μM
Procedure, shortened: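 HT-29 cells expressing YFP used for non-TMEM16A calcium-activated chloride channel activity, with test compound at 10 μM. Iodide influx rate computed from YFP fluorescence.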

TMEM16A = biological target: T2, TMEM16A (Homo sapiens, UniProt Q5XXA6); test: TMEM16A activity in FRT cells expressing YFP; assay type: cell-based; details: 10 μM
T2 sequence (Q5XXA6 1-986): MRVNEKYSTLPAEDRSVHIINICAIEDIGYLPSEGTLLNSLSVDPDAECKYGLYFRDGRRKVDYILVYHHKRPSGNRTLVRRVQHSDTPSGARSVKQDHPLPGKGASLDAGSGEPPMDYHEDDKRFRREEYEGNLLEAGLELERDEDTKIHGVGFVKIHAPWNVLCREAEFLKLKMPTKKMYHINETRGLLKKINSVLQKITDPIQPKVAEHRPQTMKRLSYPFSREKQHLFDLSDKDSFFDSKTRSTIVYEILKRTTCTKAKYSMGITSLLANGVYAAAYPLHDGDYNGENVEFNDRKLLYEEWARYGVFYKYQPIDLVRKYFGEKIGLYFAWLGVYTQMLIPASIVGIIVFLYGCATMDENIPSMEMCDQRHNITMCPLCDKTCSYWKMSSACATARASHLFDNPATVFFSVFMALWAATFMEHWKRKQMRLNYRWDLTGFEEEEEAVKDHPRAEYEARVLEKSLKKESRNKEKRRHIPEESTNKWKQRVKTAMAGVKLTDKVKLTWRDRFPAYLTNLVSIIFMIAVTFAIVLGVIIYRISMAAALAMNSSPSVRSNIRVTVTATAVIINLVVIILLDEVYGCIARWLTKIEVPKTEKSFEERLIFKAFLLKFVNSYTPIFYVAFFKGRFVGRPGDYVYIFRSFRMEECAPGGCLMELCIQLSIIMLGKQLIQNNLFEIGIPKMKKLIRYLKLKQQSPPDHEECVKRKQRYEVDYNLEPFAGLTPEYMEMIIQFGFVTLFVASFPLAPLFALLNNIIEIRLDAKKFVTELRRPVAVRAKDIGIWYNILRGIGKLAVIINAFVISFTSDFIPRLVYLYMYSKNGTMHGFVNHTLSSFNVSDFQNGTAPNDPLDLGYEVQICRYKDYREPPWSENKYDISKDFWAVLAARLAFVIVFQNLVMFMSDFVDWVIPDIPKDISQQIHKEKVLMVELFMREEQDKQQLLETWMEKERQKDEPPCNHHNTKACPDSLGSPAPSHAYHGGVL
Procedure, shortened: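 FRT cells coexpressing YFP and TMEM16A, tested with 10 μM test compound. Run like the YFP iodide-influx plate reader assay; iodide influx rate computed from fluorescence.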

[4] = system: loperamide-induced constipation in CD1 mice; test: Loperamide-induced mouse model of acute constipation; assay type: in vivo; details: oral, 1 h before loperamide, 3-h stool
Procedure, shortened: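 CD1 mice aged 8–10 weeks got test compound or vehicle orally 1 h before loperamide 0.3 mg/kg ip. Vehicle was saline with 5% DMSO and 10% Kolliphor HS 15. Mice kept in metabolic cages with free food and water; stool collected for 3 h. Total weight, pellet count and water content (wet vs dry weight) measured. Mean ± SEM; unpaired Student's t-test, P < 0.05.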

[5] = In vitro hepatic microsomal metabolic stability; assay type: in vitro ADME, human; details: 60 min, hepatic microsomes, NADPH, 5 μM

T1 sequence (P13569 whole entry): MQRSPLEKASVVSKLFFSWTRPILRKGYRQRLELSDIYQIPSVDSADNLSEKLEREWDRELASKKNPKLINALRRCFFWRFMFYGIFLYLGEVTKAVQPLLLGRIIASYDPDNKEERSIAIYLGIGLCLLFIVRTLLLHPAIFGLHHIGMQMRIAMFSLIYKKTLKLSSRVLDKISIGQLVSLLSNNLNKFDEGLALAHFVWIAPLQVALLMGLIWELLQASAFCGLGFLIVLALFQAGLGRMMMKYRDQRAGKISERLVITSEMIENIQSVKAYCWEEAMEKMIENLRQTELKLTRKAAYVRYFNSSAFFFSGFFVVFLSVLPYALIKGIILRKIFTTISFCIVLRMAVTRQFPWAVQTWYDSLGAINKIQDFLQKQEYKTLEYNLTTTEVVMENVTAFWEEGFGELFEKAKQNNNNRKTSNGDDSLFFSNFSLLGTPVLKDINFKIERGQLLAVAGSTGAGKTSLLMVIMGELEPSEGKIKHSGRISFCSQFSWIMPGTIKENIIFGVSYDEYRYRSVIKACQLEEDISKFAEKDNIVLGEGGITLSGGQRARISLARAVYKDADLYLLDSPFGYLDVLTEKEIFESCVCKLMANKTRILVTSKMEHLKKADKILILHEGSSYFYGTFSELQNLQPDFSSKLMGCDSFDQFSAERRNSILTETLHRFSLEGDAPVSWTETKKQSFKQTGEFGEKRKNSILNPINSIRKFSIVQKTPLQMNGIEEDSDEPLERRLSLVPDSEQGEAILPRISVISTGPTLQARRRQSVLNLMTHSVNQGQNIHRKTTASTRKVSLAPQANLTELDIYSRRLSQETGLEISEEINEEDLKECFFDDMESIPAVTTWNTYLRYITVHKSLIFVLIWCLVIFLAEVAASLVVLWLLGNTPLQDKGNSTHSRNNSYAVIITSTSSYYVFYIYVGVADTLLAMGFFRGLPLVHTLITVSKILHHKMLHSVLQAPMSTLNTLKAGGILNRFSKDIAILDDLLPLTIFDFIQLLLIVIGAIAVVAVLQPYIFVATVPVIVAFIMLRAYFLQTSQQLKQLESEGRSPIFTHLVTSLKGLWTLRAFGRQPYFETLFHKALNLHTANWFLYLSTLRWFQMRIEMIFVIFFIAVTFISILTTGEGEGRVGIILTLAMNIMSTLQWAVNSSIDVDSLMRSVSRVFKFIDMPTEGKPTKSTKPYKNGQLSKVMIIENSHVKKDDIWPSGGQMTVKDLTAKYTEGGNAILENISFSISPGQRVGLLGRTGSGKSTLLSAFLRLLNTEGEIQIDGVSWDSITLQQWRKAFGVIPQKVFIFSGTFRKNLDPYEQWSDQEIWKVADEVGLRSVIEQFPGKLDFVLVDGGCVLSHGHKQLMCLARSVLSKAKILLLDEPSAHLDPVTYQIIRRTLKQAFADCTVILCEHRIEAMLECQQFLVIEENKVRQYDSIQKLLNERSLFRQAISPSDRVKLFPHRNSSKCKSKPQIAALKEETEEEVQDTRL

Row | Compound | CFTR activation activity (in words) (human wild-type CFTR [1]) | also measured
1 | O=c1c(-c2cccc([N+](=O)[O-])c2)nc2ccccc2n1Cc1ccco1 [3i, 1-(Furan-2-ylmethyl)-3-(3-nitrophenyl)quinoxalin-2(1H)-one] | comparable activity | –
2 | N#Cc1cccc(-c2nc3ccccc3n(Cc3ccccc3)c2=O)c1 [1l, 3-(4-Benzyl-3-oxo-3,4-dihydroquinoxalin-2-yl)benzonitrile] | greatly reduced activity | –
3 | O=c1c(-c2cccc(Br)c2)nc2ccccc2n1Cc1ccccc1 [1g, 1-Benzyl-3-(3-bromophenyl)quinoxalin-2(1H)-one] | low activity | –
4 | O=c1c(-c2cccc([N+](=O)[O-])c2)nc2cc(Cl)c(Cl)cc2n1Cc1ccccc1 [2d, 1-Benzyl-6,7-dichloro-3-(3-nitrophenyl)quinoxalin-2(1H)-one] | reduced activity | –
5 | O=c1c(-c2cccc([N+](=O)[O-])c2)nc2ccccc2n1Cc1cccs1 [3j, 3-(3-Nitrophenyl)-1-(thiophen-2-ylmethyl)quinoxalin-2(1H)-one] | comparable activity | –
6 | O=c1c(-c2ccccc2)nc2ccccc2n1Cc1ccccc1 [1h, 1-Benzyl-3-phenylquinoxalin-2(1H)-one] | significantly lower activity | –
7 | Nc1ccc(C(=O)O)cc1-c1nc2ccccc2n(Cc2ccccc2)c1=O [1k, 4-Amino-3-(4-benzyl-3-oxo-3,4-dihydroquinoxalin-2-yl)benzoic Acid] | inactive | –
8 | O=c1c(-c2ccc3nonc3c2)nc2ccccc2n1Cc1ccccc1 [1m, 3-(Benzo[c][1,2,5]oxadiazol-5-yl)-1-benzylquinoxalin-2(1H)-one] | comparable potency to the nitro analog | –
9 | O=c1c(-c2cccc([N+](=O)[O-])c2)nc2ccccc2n1Cc1ccc2ccccc2c1 [3g, 1-(Naphthalen-2-ylmethyl)-3-(3-nitrophenyl)quinoxalin-2(1H)-one] | significantly reduced activity | –
10 | O=c1c(-c2cccc([N+](=O)[O-])c2)nc2cc(Cl)ccc2n1Cc1ccccc1 [2b, 1-Benzyl-6-chloro-3-(3-nitrophenyl)quinoxalin-2(1H)-one] | good activity | –
11 | Nc1ccc([N+](=O)[O-])cc1-c1nc2ccccc2n(Cc2ccccc2)c1=O [compound 4] | – | Off-target actions or toxicity (mice; chronic administration in mice): no apparent off-target actions or toxicity; Metabolism (mice): rapid metabolism; Oral bioavailability (mice; mice): minimal oral bioavailability
12 | O=c1c(-c2ccc(C(F)(F)F)cc2)nc2ccccc2n1Cc1ccccc1 [1f, 1-Benzyl-3-(4-(trifluoromethyl)phenyl)quinoxalin-2(1H)-one] | low activity | –
13 | O=c1c(-c2ccc(F)c([N+](=O)[O-])c2)nc2ccccc2n1Cc1ccccc1 [1i, 1-Benzyl-3-(4-fluoro-3-nitrophenyl)quinoxalin-2(1H)-one] | reduced activity | –
14 | O=c1c(-c2cccc([N+](=O)[O-])c2)nc2ccccc2n1Cc1ccccn1 [3h, 3-(3-Nitrophenyl)-1-(pyridin-2-ylmethyl)quinoxalin-2(1H)-one] | comparable activity | –
15 | COC(=O)c1ccc(N)c(-c2nc3ccccc3n(Cc3ccccc3)c2=O)c1 [1j, Methyl 4-Amino-3-(4-benzyl-3-oxo-3,4-dihydroquinoxalin-2-yl)-benzoate] | moderately potent | –
16 | O=c1c(-c2cccc([N+](=O)[O-])c2)nc2ccccc2n1Cc1cccc2ccccc12 [3f, 1-(Naphthalen-1-ylmethyl)-3-(3-nitrophenyl)quinoxalin-2(1H)-one] | significantly reduced activity | –
17 | O=c1c(-c2ccc([N+](=O)[O-])cc2)nc2ccccc2n1Cc1ccccc1 [1e, 1-Benzyl-3-(4-nitrophenyl)quinoxalin-2(1H)-one] | reduced activity | –
18 | O=c1c(-c2cccc([N+](=O)[O-])c2)nc2cc(F)c(F)cc2n1Cc1ccccc1 [2g, 1-Benzyl-6,7-difluoro-3-(3-nitrophenyl)quinoxalin-2(1H)-one] | reduced activity | –
19 | O=c1c(-c2cccc([N+](=O)[O-])c2)nc2cc(Br)ccc2n1Cc1ccccc1 [2f, 1-Benzyl-6-bromo-3-(3-nitrophenyl)quinoxalin-2(1H)-one] | good activity; also recorded: underperforms by nearly an order of magnitude compared to unsubstituted 1c | –
20 | O=c1c(-c2cccc([N+](=O)[O-])c2)nc2ccccc2n1Cc1ccccc1 [1c, 1-Benzyl-3-(3-nitrophenyl)quinoxalin-2(1H)-one] | – | Increase in potency compared to 4 (human wild-type CFTR [1]; CFTR activation potency relative to 4): ~10 fold; Potency in nonpermeabilized versus permeabilized CFTR-expressing FRT cells (human wild-type CFTR [2]): similar; Effect on cellular cAMP level (cellular cAMP level): did not affect; Effect on cytoplasmic calcium and ATP-stimulated calcium elevation (cytoplasmic calcium): nor did it elevate cytoplasmic calcium or inhibit the ATP-stimulated elevation in cytoplasmic calcium; Inhibition or activation of calcium-activated chloride channels [3]: neither inhibited nor activated; Inhibition or activation of TMEM16A (TMEM16A): neither inhibited nor activated; Stool weight, pellet number and hydration [4]: fully normalized; Compound metabolized [5]: < 40%
21 | COC(=O)c1ccc([N+](=O)[O-])c(-c2nc3ccccc3n(Cc3ccccc3)c2=O)c1 [1a, Methyl 3-(4-Benzyl-3-oxo-3,4-dihydroquinoxalin-2-yl)-4-nitrobenzoate] | very low activity | –
22 | O=c1c(-c2ccccc2[N+](=O)[O-])nc2ccccc2n1Cc1ccccc1 [1d, 1-Benzyl-3-(2-nitrophenyl)quinoxalin-2(1H)-one] | reduced activity | –
23 | Cc1cc2nc(-c3cccc([N+](=O)[O-])c3)c(=O)n(Cc3ccccc3)c2cc1C [2i, 1-Benzyl-6,7-dimethyl-3-(3-nitrophenyl)quinoxalin-2(1H)-one] | reduced activity | –
24 | O=C(O)c1ccc([N+](=O)[O-])c(-c2nc3ccccc3n(Cc3ccccc3)c2=O)c1 [1b, 3-(4-Benzyl-3-oxo-3,4-dihydroquinoxalin-2-yl)-4-nitrobenzoic Acid] | very low activity | –
